The test system of series [1] is Mus musculus. The experiment in a line: Reduction in apomorphine-induced sterotypic climbing in Swiss-Webster mouse at 0.1 mg/kg, ip administered 30 mins prior to apomorphine-challenge measured after 5 mins. The series is classed as functional, organism-based. Also noted: dose 0.1 mg/kg. In short, it runs like this: (§1)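 Male Swiss–Webster mice (20–30 g) were dosed ip in 0.9% saline. Thirty minutes later they received apomorphine HCl, 1 mg/kg sc. Each mouse was placed in a wire-mesh cage and scored for vertical climbing after about 5 min of exploration, with two scores per animal averaged. Groups had 10 mice, compared with saline controls by two-tailed Student's t test.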

For series [2], the species on record is Canis familiaris. In words: Reduction in dopamine-induced depressor response in pentobarbital-anesthesized, morphine-premedicated, atropinized, right femoral artery and vein-cannulated mongrel dog. The format is functional, organism-based. Particulars: Canis lupus familiaris. In short, it runs like this: (§2)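 Atropinized mongrel dogs pretreated with phenoxybenzamine, 5 mg/kg, to remove the dopamine pressor action. Depressor response was evoked with dopamine, 3 µg/kg iv. Test drug was given iv in 2 mL saline. ED50 was taken from a linear plot of log dose vs % antagonism of the dopamine depressor effect.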

Series [3] concerns Canis familiaris. In words: Cardiovascular activity in pentobarbital-anesthesized, morphine-premedicated, atropinized, right femoral artery and vein-cannulated mongrel dog at 95 to 120 umol/kg in presence of metoclopramide. The series is classed as ADME, organism-based, Canis lupus familiaris. Particulars: in vivo.
Series [4] deals with Canis familiaris. The experiment in a line: Inhibition of norepinephrine-induced inotropic effects in pentobarbital-anesthesized, morphine-premedicated, atropinized, right femoral artery and vein-cannulated mongrel dog up to 71 umol/kg. Conditions: Canis lupus familiaris. The series is classed as functional, organism-based.
Series [5] relates to Mus musculus. In words: Potentiation of apomorphine-induced sterotypic climbing in ip dosed Swiss-Webster mouse administered for 7 days. The format is functional.
Series [6] deals with Canis familiaris. In words: Inhibition of N-isopropylnorepinephrine-induced chronotropic effects in pentobarbital-anesthesized, morphine-premedicated, atropinized, right femoral artery and vein-cannulated mongrel dog up to 71 umol/kg. The series is classed as functional, organism-based. Conditions: Canis lupus familiaris.
Series [7] concerns Canis familiaris. The experiment in a line: Inhibition of N-isopropylnorepinephrine-induced inotropic effects in pentobarbital-anesthesized, morphine-premedicated, atropinized, right femoral artery and vein-cannulated mongrel dog up to 71 umol/kg. The format is functional, organism-based. Particulars: Canis lupus familiaris.
Series [8] concerns Canis familiaris. The experiment in a line: Cardiovascular activity in pentobarbital-anesthesized, morphine-premedicated, atropinized, right femoral artery and vein-cannulated mongrel dog assessed as decrease in mean blood pressure at 2.4 umol/kg relative to control. The format is ADME, organism-based, Canis lupus familiaris. Also noted: scale not given: the % may be the effect or the level left. Conditions: in vivo. In short, it runs like this:
(§3)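 Mongrel dogs atropinized (1 mg/kg) and checked for autonomic responsiveness with norepinephrine and N-isopropylnorepinephrine (0.1–0.2 µg/kg each). Drugs were given iv via an indwelling venous catheter in 2 mL 0.9% saline. Blood pressure and heart rate were recorded via an arterial catheter. Threshold dose was read from a linear plot of % fall in mean pressure against log dose.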

Series [9] concerns Canis familiaris. In words: Cardiovascular activity in pentobarbital-anesthesized, morphine-premedicated, atropinized, right femoral artery and vein-cannulated mongrel dog at 95 to 120 umol/kg in presence of haloperidol. The format is ADME, organism-based, Canis lupus familiaris. Conditions: in vivo.
The subject of series [10] is Canis familiaris. In words: Inhibition of norepinephrine-induced blood pressure effects in pentobarbital-anesthesized, morphine-premedicated, atropinized, right femoral artery and vein-cannulated mongrel dog up to 71 umol/kg. The series is classed as functional, organism-based. Particulars: Canis lupus familiaris.
Series [11] deals with Mus musculus. In words: Potentiation of apomorphine-induced sterotypic climbing in Swiss-Webster mouse at 42.5 to 59.4 umol/kg, ip administered 30 mins prior to apomorphine-challenge measured after 5 mins. The series is classed as functional, organism-based. Conditions: 47.5 to 59.4 umol/kg, in the assay text read “47.5 to 59.4 umol/kg” for “42.5 to 59.4 umol/kg”. In outline: as §1

For series [12], the system named is Canis familiaris. In words: Reduction in dopamine-induced depressor response in pentobarbital-anesthesized, morphine-premedicated, atropinized, right femoral artery and vein-cannulated mongrel dog at 12 to 17 umol/kg in presence of alpha-adrenergic blocker phenoxybenzamine. The series is classed as functional, organism-based. Conditions: Canis lupus familiaris. In short, it runs like this: as §2

Series [13] concerns Canis familiaris. The experiment in a line: Reduction in dopamine-induced depressor response in pentobarbital-anesthesized, morphine-premedicated, atropinized, right femoral artery and vein-cannulated mongrel dog assessed as half life of drug action at 6 ug/kg. The format is functional, organism-based. Conditions: Canis lupus familiaris. In short, it runs like this: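 Single atropinized dog given 6 µg/kg test drug iv. Residual blockade was measured every 5 min against a 5 µg/kg dopamine challenge. Half-life came from a linear plot of log residual blockade vs time.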

The species named for series [14] is Canis familiaris. The experiment in a line: Cardiovascular activity in pentobarbital-anesthesized, morphine-premedicated, atropinized, right femoral artery and vein-cannulated mongrel dog assessed as decrease in diastolic pressure. The format is ADME, organism-based, Canis lupus familiaris. Particulars: in vivo. In short, it runs like this:
as §3

Series [15] has as its system Canis familiaris. In words: Cardiovascular activity in pentobarbital-anesthesized, morphine-premedicated, atropinized, right femoral artery and vein-cannulated mongrel dog at 95 to 120 umol/kg in presence of propranolol. The series is classed as ADME, organism-based, Canis lupus familiaris. Conditions: in vivo.
Series [16] is filed under the species Canis familiaris. The experiment in a line: Reduction in dopamine-induced depressor response in pentobarbital-anesthesized, morphine-premedicated, atropinized, right femoral artery and vein-cannulated mongrel dog in presence of alpha-adrenergic blocker phenoxybenzamine. The format is functional. Conditions: Canis lupus familiaris. In outline: as §2
Series [17] concerns Canis familiaris. In words: Inhibition of norepinephrine-induced chronotropic effects in pentobarbital-anesthesized, morphine-premedicated, atropinized, right femoral artery and vein-cannulated mongrel dog up to 71 umol/kg. The format is functional, organism-based. Particulars: Canis lupus familiaris.
Series [18] relates to Canis familiaris. In words: Inhibition of N-isopropylnorepinephrine-induced blood pressure effects in pentobarbital-anesthesized, morphine-premedicated, atropinized, right femoral artery and vein-cannulated mongrel dog up to 71 umol/kg. The format is functional, organism-based. Particulars: Canis lupus familiaris.
For series [19], the system named is Canis familiaris. In words: Cardiovascular activity in pentobarbital-anesthesized, morphine-premedicated, atropinized, right femoral artery and vein-cannulated mongrel dog assessed as time required for decrease in mean blood pressure at 2.4 umol/kg. The format is ADME, organism-based, Canis lupus familiaris. Conditions: in vivo. In short, it runs like this:
as §3

For series [20], the species on record is Canis familiaris. The experiment in a line: Reduction in dopamine-induced depressor response in pentobarbital-anesthesized, morphine-premedicated, atropinized, right femoral artery and vein-cannulated mongrel dog assessed as threshold dose required for reduction. The format is functional, Canis lupus familiaris.
The species named for series [21] is Canis familiaris. In words: Cardiovascular activity in pentobarbital-anesthesized, morphine-premedicated, atropinized, right femoral artery and vein-cannulated mongrel dog assessed as vasodepression. The format is ADME, organism-based, Canis lupus familiaris. Conditions: in vivo. In outline: as §3
Series [22] has as its system Canis familiaris. In words: Cardiovascular activity in pentobarbital-anesthesized, morphine-premedicated, atropinized, right femoral artery and vein-cannulated mongrel dog at 95 to 120 umol/kg. Particulars: in vivo. The format is ADME, organism-based, Canis lupus familiaris.
The species entered for series [23] is Canis familiaris. The experiment in a line: Cardiovascular activity in pentobarbital-anesthesized, morphine-premedicated, atropinized, right femoral artery and vein-cannulated mongrel dog assessed as decrease in systolic pressure. The series is classed as ADME, organism-based, Canis lupus familiaris. Particulars: in vivo. In outline:
as §3

The species named for series [24] is Canis familiaris. The experiment in a line: Cardiovascular activity in pentobarbital-anesthesized, morphine-premedicated, atropinized, right femoral artery and vein-cannulated mongrel dog assessed as threshold dose required for decrease in mean blood pressure. The format is ADME, organism-based, Canis lupus familiaris. Particulars: in vivo. In outline:
as §3

SMILES strings stand for the structures. Calls of active or inactive are those of the source.

For the molecule `O=C(CCCN1CCC(O)(c2ccc(Cl)cc2)CC1)c1ccc(F)cc1`, the result in the series with Mus musculus [1] was Active.
As usually defined, the ED50 is the midpoint of the dose-response relation. For the molecule `COc1ccc(CC2CCC(Cc3ccc(OC)c(OC)c3)C2N)cc1OC.Cl` (centres undefined), the Activity entry in the series listed under Canis familiaris [2] was “Dose-dependent effect”; with Canis familiaris [3] it was “Toxic”; with Mus musculus [5], 5.94 µmol/kg; in the series on Canis familiaris [8], 10%; in the series with Canis familiaris [9] it was “Toxic”; in the series filed under Canis familiaris [14] it was “Dose-dependent effect”. In addition, the Activity entry with Canis familiaris [15] is “Toxic”; in the series filed under Canis familiaris [20], 0.7 µmol/kg; in the series filed under Canis familiaris [21], “Toxic”; with Canis familiaris [22] it was “Toxic”; in the series filed under Canis familiaris [23] it was “Dose-dependent effect”; in the series listed under Canis familiaris [24] it was 1.2 µmol/kg. Moreover, the inhibition entry in the series with Canis familiaris [4], in the series on Canis familiaris [6], with Canis familiaris [7], in the series on Canis familiaris [10], with Canis familiaris [17] and in the series with Canis familiaris [18] was “inactive” each time. In addition, the outcome in the series with Mus musculus [11] and in the series on Canis familiaris [12] was Active. For the same molecule, the T1/2 with Canis familiaris [13] was 18 min. Besides, the ED50 in the series listed under Canis familiaris [16] was determined as 4 µmol/kg. In addition, the Time in the series with Canis familiaris [19] is < 1 min.

Values taken from ChEMBL document CHEMBL3272139, “2,5-Bis(3,4-dimethoxybenzyl)cyclopentylamine, a peripheral dopamine blocking agent” (J Med Chem, 1978).
